From ChEMBL document CHEMBL4270541, “Synthesis and antimicrobial evaluation of amino sugar-based naphthoquinones and isoquinoline-5,8-diones and their halogenated compounds” (Eur J Med Chem, 2018) come the findings set out here.

For data set [1], the system named is Enterococcus faecalis. Briefly: Antimicrobial activity against Enterococcus faecalis INCQS 00234 ATCC 29212 assessed as zone of inhibition at 5 mg/ml after 18 to 24 hrs by disc diffusion method. It counts as functional. Particulars: ATCC 29212 INCQS 00234, read-out: IZ. On the technique in general: Agar diffusion results depend on both activity and mobility in agar.

Data set [2] deals with Staphylococcus aureus. Put plainly: Antimicrobial activity against Staphylococcus aureus INCQS 00015 ATCC 25923 assessed as zone of inhibition at 5 mg/ml after 18 to 24 hrs by disc diffusion method. It counts as functional. Particulars: read-out: IZ.
Data set [3] has as its system Staphylococcus epidermidis. Briefly: Antimicrobial activity against Staphylococcus epidermidis INCQS 00016 ATCC 12228 assessed as zone of inhibition at 5 mg/ml after 18 to 24 hrs by disc diffusion method. It counts as functional. The conditions noted are these: ATCC 12228 INCQS 00016, read-out: IZ.
The test system of data set [4] is Staphylococcus simulans. Put plainly: Antimicrobial activity against Staphylococcus simulans INCQS 00254 ATCC 27851 assessed as zone of inhibition at 5 mg/ml after 18 to 24 hrs by disc diffusion method. It counts as functional. Particulars: read-out: IZ.
The subject of data set [5] is Staphylococcus aureus. Put plainly: Antimicrobial activity against methicillin-resistant Staphylococcus aureus BMB9393 assessed as zone of inhibition at 5 mg/ml after 18 to 24 hrs by disc diffusion method. Particulars: read-out: IZ. It counts as functional.
Data set [6] relates to Escherichia coli. Briefly: Antimicrobial activity against Escherichia coli INCQS 00033 ATCC 25922 assessed as zone of inhibition at 5 mg/ml after 18 to 24 hrs by disc diffusion method. It counts as functional. The conditions noted are these: ATCC 25922 INCQS 00033, read-out: IZ.
Data set [7] concerns Proteus mirabilis. Put plainly: Antimicrobial activity against Proteus mirabilis INCQS 00095 ATCC 15290 assessed as zone of inhibition at 5 mg/ml after 18 to 24 hrs by disc diffusion method. It counts as functional. The conditions noted are these: read-out: IZ.
Data set [8] relates to Klebsiella pneumoniae. Put plainly: Antimicrobial activity against Klebsiella pneumoniae INCQS 00083 ATCC 4352 assessed as zone of inhibition at 5 mg/ml after 18 to 24 hrs by disc diffusion method. It counts as functional. The conditions noted are these: read-out: IZ.
Data set [9] concerns Pseudomonas aeruginosa. Briefly: Antimicrobial activity against Pseudomonas aeruginosa INCQS 00099 ATCC 27853 assessed as zone of inhibition at 5 mg/ml after 18 to 24 hrs by disc diffusion method. Type of data set: functional. The conditions noted are these: read-out: IZ.
Data set [10] is described as follows: Hemolytic activity against human erythrocytes assessed as hemolysis at 200 ug/ml after 3 hrs by spectrophotometric analysis relative to control. Type of data set: ADME, cell-based, Erythrocyte. Particulars: read-out: Activity. The essentials: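 Erythrocytes collected in citrate tubes, washed three times with PBS pH 7.4 by centrifugation and resuspended in PBS. Incubated with compounds at 200 µg/mL for 3 h at 37°C. Released hemoglobin was read in the supernatant at 545 nm against 1% Triton X-100 (complete lysis) and 1% DMSO (negative control). Below 10% hemolysis was taken as hemocompatible. Three independent experiments.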

As to `CC1(C)O[C@H]2[C@@H](O1)[C@@H](CNC1=C(Br)C(=O)c3ccccc3C1=O)O[C@@H]1OC(C)(C)O[C@@H]12`, the zone of inhibition at 5000 µg/mL in [1], in [2], in data set [3], in data set [4], in data set [5] and in data set [6] was 0 mm each time. In addition, the zone of inhibition at 5000 µg/mL in data set [7], in data set [8] and in [9] was 0 mm each time. The hemolysis at 3 h, 200 ug/ml in [10] fell in the range of 10.1 to 14.4%.
For the molecule `COC(=O)c1c(C)nc(C)c2c1C(=O)C=C(N)C2=O`, the zone of inhibition at 5000 µg/mL in [1], in [2], in [3], in data set [4], in [5] and in data set [6] was 0 mm in each case. For the same molecule, the zone of inhibition at 5000 µg/mL in data set [7], in data set [8] and in data set [9] was 0 mm in each case. For the same molecule, the hemolysis at 3 h, 200 ug/ml in [10] is < 10%.
For the molecule `CC1(C)O[C@H]2[C@@H](O1)[C@@H](CNC1=CC(=O)c3ccccc3C1=O)O[C@@H]1OC(C)(C)O[C@@H]12`, the zone of inhibition at 5000 µg/mL in [1], in data set [2], in data set [3], in data set [4], in data set [5] and in [6] was 0 mm throughout. The zone of inhibition at 5000 µg/mL in [7], in data set [8] and in data set [9] was 0 mm in each case. Further, in data set [10], the hemolysis at 3 h, 200 ug/ml is < 10%.
`COC(=O)c1c(C)nc(C)c2c1C(=O)C=C(NC[C@H]1O[C@@H](OC)[C@@H]3OC(C)(C)O[C@@H]31)C2=O`: the zone of inhibition at 5000 µg/mL in data set [1], in data set [2], in [3], in [4], in [5] and in data set [6] was 0 mm each time. Also, the zone of inhibition at 5000 µg/mL in data set [7], in data set [8] and in data set [9] was 0 mm each time. Also, the hemolysis at 3 h, 200 ug/ml in data set [10] was < 10%.
With `COC(=O)c1c(C)nc(C)c2c1C(=O)C(Cl)=C(NC[C@H]1O[C@@H]3OC(C)(C)O[C@@H]3[C@H]3OC(C)(C)O[C@H]31)C2=O`, the zone of inhibition at 5000 µg/mL in data set [1], in data set [2], in data set [3], in data set [4], in data set [5] and in data set [6] was 0 mm each time. For the same molecule, the zone of inhibition at 5000 µg/mL in data set [7], in data set [8] and in data set [9] was 0 mm each time. In data set [10], the hemolysis at 3 h, 200 ug/ml was < 10%.
Regarding `CC1(C)O[C@H]2O[C@H](CNC3=CC(=O)c4ccccc4C3=O)[C@H](O)[C@H]2O1`, the zone of inhibition at 5000 µg/mL in data set [1], in data set [2], in [3], in data set [4], in data set [5] and in data set [6] was 0 mm in each case. Also, the zone of inhibition at 5000 µg/mL in [7], in [8] and in data set [9] was 0 mm in each case. In data set [10], the hemolysis at 3 h, 200 ug/ml was < 10%.
Turning to `COC(=O)c1c(C)nc(C)c2c1C(=O)C(Cl)=C(NC[C@H]1O[C@@H](OC)[C@@H]3OC(C)(C)O[C@@H]31)C2=O`, the zone of inhibition at 5000 µg/mL in data set [1], in data set [2], in data set [3], in data set [4], in data set [5] and in [6] was 0 mm in each case. In addition, the zone of inhibition at 5000 µg/mL in [7], in data set [8] and in data set [9] was 0 mm in each case. The hemolysis at 3 h, 200 ug/ml in [10] is < 10%.
Consider `O=C(O)c1cn(C2CC2)c2cc(N3CCNCC3)c(F)cc2c1=O` [CIPROFLOXACIN], for which the zone of inhibition at 5000 µg/mL in data set [6] was determined as 35 mm; in data set [7] it was 28 mm; in [8], 27 mm; in data set [9], 36 mm.
For the molecule `CO[C@@H]1O[C@H](CNC2=CC(=O)c3ccccc3C2=O)[C@H]2OC(C)(C)O[C@@H]12`, the zone of inhibition at 5000 µg/mL in [1], in [2], in data set [3], in [4], in data set [5] and in [6] was 0 mm each time. Further, the zone of inhibition at 5000 µg/mL in [7], in data set [8] and in data set [9] was 0 mm throughout. In data set [10], the hemolysis at 3 h, 200 ug/ml was < 10%.
With `COC(=O)c1c(C)nc(C)c2c1C(=O)C(Br)=C(NC[C@H]1O[C@@H]3OC(C)(C)O[C@@H]3[C@H]3OC(C)(C)O[C@H]31)C2=O`, the zone of inhibition at 5000 µg/mL in data set [1], in data set [2], in [3], in data set [4], in data set [5] and in data set [6] was 0 mm throughout. The zone of inhibition at 5000 µg/mL in data set [7], in data set [8] and in data set [9] was 0 mm in each case. In addition, in data set [10], the hemolysis at 3 h, 200 ug/ml is < 10%.
